Measurements of several laboratories.
Lines come from different studies, so protocols differ.
Organic anion transporter 3: Organic anion transporter 3 (Mus musculus, UniProt O88909)
PTGS1: Prostaglandin G/H synthase 1 (PTGS1, Ovis aries, UniProt P05979)

Nc1ncnc2c1ncn2[C@@H]1O[C@H](CO)[C@@H](O)[C@H]1O  IC50 (Organic anion transporter 3; transporter uptake; inhibitor; radiometric; oocytes): 930 µM
N=c1c[n+](N2CCOCC2)[n-]o1  IC50 (NAD-dependent protein deacetylase sirtuin-3, mitochondrial (SIRT3, Homo sapiens, UniProt Q9NTG7); enzyme activity; inhibitor): 35 µM
COc1ccc(-n2c(-c3ccccc3)csc2=NN=Cc2c(C)ccc(C(C)C)c2O)cc1  IC50 (PTGS1; enzyme activity; inhibitor; absorbance): 14.3 µM
CC1(CN)CCN(c2cnc3c(Sc4ccncc4Cl)n[nH]c3n2)CC1  IC50 (Tyrosine-protein phosphatase non-receptor type 11 (PTPN11, Homo sapiens, UniProt Q06124); enzyme activity; inhibitor): > 100 µM
O=c1cc(-c2ccc(O)cc2)oc2c([C@@H]3OC[C@H](O)[C@H](O)[C@H]3O)c(O)c([C@@H]3O[C@H](CO)[C@@H](O)[C@H](O)[C@H]3O)c(O)c12  Kd (Calcium/calmodulin-dependent protein kinase type II subunit delta (CAMK2D, Homo sapiens, UniProt Q13557); binding; SPR): 140 µM
COc1ccc(-c2csc(=NN=Cc3c(C)ccc(C(C)C)c3O)n2-c2ccccc2Cl)cc1  IC50 (PTGS1; enzyme activity; inhibitor; absorbance): 9.87 µM
Cn1c(=O)c2c(ncn2C)n(C)c1=O  IC50 (Organic anion transporter 3; transporter uptake; inhibitor; radiometric; oocytes): 7.5 µM
COc1cc(C(=O)OCCCN2CCCN(CCCOC(=O)c3cc(OC)c(OC)c(OC)c3)CC2)cc(OC)c1OC  IC50 (Equilibrative nucleoside transporter 2 (Homo sapiens, UniProt Q14542); transporter uptake; inhibitor; radiometric; oocytes): 256 µM
CCCC(=O)NCCCN1CCc2c([nH]c3ccc(Cl)cc23)C1  IC50 (Sodium-dependent serotonin transporter (SLC6A4, Homo sapiens, UniProt P31645); transporter uptake; inhibitor): 96.2 µM
CC(=O)N[C@H]1C(O)O[C@H](CO)[C@@H](O[C@@H]2O[C@H](CO)[C@H](O)[C@H](O)[C@H]2O)[C@@H]1O (stereo partly shown)  Kd (Galectin-7 (LGALS7, Homo sapiens, UniProt P47929); binding; ITC): 225 µM
